Results on eight compounds are retold here after ChEMBL document CHEMBL2203129, “Structure-activity relationship studies of naphthol AS-E and its derivatives as anticancer agents by inhibiting CREB-mediated gene transcription” (Bioorg Med Chem, 2012).

Active and inactive are the calls of the source. No cut-off for these calls is given here.

For one data set, the system named is MDA-MB-468. Briefly: Growth inhibition of human MDA-MB-468 cells after 72 hrs by MTT assay. Type of data set: functional. To be noted: MDA-MB-468, 72 h. On the technique in general: Tetrazolium dyes change colour on reduction, which living cells bring about.
Another data set concerns MDA-MB-231. The experiment in a line: Growth inhibition of human MDA-MB-231 cells after 72 hrs by MTT assay. The format is functional. To be noted: MDA-MB-231, 72 h.
Data set [1] relates to MCF7. The experiment in a line: Growth inhibition of human MCF7 cells after 72 hrs by MTT assay. The settings on record: MCF7, 72 h. Type of data set: functional.
Data set [2] concerns A549. Briefly: Growth inhibition of human A549 cells after 72 hrs by MTT assay. The format is functional. The settings on record: A549, 72 h.
The nature of data set [3]: Inhibition of CREB-mediated gene transcription in human HEK293T cells by renilla luciferase reporter assay. The format is cell-based. The settings on record: HEK-293T. Summed up: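 HEK 293T cells transfected with pCRE-RLuc, replated after 3 h and attached overnight; compound added, then forskolin (final 10 µM) 30 min later; 5 h at 37 °C.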
In general terms: Reporter assays use an easily measured gene product as a stand-in for the process of interest.

Data set [4] in a line: Inhibition of KIX domain of CBP interaction with KID domain of CREB after 20-24 hrs by Renilla luciferase complementation assay. In a few lines: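 RLucC-KIX (20 ng) and KID-RLucN lysate (1.0 µg) per reaction in Renilla lysis buffer with compound, incubated at 4 °C for 20–24 h; residual luminescence read with benzyl-coelenterazine in PBS pH 7.4.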
Data set [5] has as its system A549. Briefly: Inhibition of CREB in human A549 cells assessed as reduction in VEGF level at 2.5 to 10 uM after 24 hrs by ELISA. The format is cell-based. In a few lines: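 A549 cells treated in duplicate for 24 h; VEGF in culture medium measured by ELISA and normalized to medium protein concentration; one-way ANOVA.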
(ELISA stands for enzyme-linked immunosorbent assay.)

Data set [6] concerns A549. The experiment in a line: Inhibition of CREB in human A549 cells assessed as reduction in Bcl-2 protein expression at 5 to 10 uM after 48 hrs by Western blot analysis. Type of data set: cell-based. In a few lines: (§1)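 Exponentially growing A549 cells treated 48 h; washed in cold PBS, lysed in NP-40 buffer (50 mM Tris pH 8.0, 5 mM EDTA, 150 mM NaCl, 1 mM DTT, 0.5% NP-40) with 8 M urea. Equal protein on 10% SDS-PAGE, PVDF transfer, antibody detection; GAPDH loading control.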

For the next data set, the system named is HFF. The experiment in a line: Cytotoxicity against human HFF cells assessed as effect on cell viability at 5 to 10 uM after 48 hrs by trypan blue exclusion assay. The format is cell-based. In a few lines:
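HFF cells (maintained in DMEM, 10% FBS, 37 °C, 5% CO2) exposed to increasing compound concentrations in triplicate for 48 h; live cells counted by trypan blue exclusion.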

The test system of another data set is HMEC. Briefly: Cytotoxicity against HMEC assessed as effect on cell viability at less than or equal to 10 uM after 48 hrs by trypan blue exclusion assay. Type of data set: cell-based. To be noted: human. Summed up:
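HMEC grown in MEGM complete medium, switched to DMEM with 10% FBS and penicillin/streptomycin on the day of treatment; compound added at various concentrations, triplicate, 48 h at 37 °C, 5% CO2. Live cells counted by trypan blue exclusion; one-way ANOVA.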

The subject of data set [7] is MCF7. The experiment in a line: Cytotoxicity against human MCF7 cells expressing wild type CREB assessed as reduction in cell proliferation at 0.5 to 10 uM after 48 hrs by MTT assay. Type of data set: functional, cell-based. Summed up:
(§2)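 MCF-7 cells stably transfected with Flag-tagged VP16-CREB (G418 2 mg/mL selection; expression checked by anti-FLAG blot) alongside parental MCF-7. Compound at indicated concentrations in triplicate for 48 h; live cells quantified with MTT reagent; Student's t-test.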

Data set [8] relates to MCF7. Briefly: Cytotoxicity against human MCF7 cells expressing VP16-CREB mutant assessed as effect on cell proliferation at 0.5 to 10 uM after 48 hrs by MTT assay. Type of data set: functional, cell-based. In a few lines:
as §2

For data set [9], the system named is A549. The experiment in a line: Induction of apoptosis in human A549 cells assessed as necrotic cells at 10 uM after 48 hrs by Annexin V-FITC/PI staining based flow cytometry (reference value: 1.5%). Type of data set: functional.
Data set [10] relates to A549. Briefly: Induction of apoptosis in human A549 cells assessed as late apoptotic cells at 10 uM after 48 hrs by Annexin V-FITC/PI staining based flow cytometry (reference value: 2.98%). The format is functional.
Data set [11] concerns A549. The experiment in a line: Induction of apoptosis in human A549 cells assessed as early apoptotic cells at 10 uM after 48 hrs by Annexin V-FITC/PI staining based flow cytometry (reference value: […]). Type of data set: functional.
Data set [12] deals with A549. The experiment in a line: Induction of apoptosis in human A549 cells assessed as viable cells at 10 uM after 48 hrs by Annexin V-FITC/PI staining based flow cytometry (reference value: 91.6%). To be noted: A549, 48 h, read-out: Activity. Type of data set: functional.
Data set [13] deals with A549. The experiment in a line: Induction of apoptosis in human A549 cells assessed as necrotic cells at 7.5 uM after 48 hrs by Annexin V-FITC/PI staining based flow cytometry (reference value: 1.5%). Type of data set: functional.
The subject of data set [14] is A549. The experiment in a line: Induction of apoptosis in human A549 cells assessed as late apoptotic cells at 7.5 uM after 48 hrs by Annexin V-FITC/PI staining based flow cytometry (reference value: 2.98%). The format is functional.
Data set [15] relates to A549. The experiment in a line: Induction of apoptosis in human A549 cells assessed as early apoptotic cells at 7.5 uM after 48 hrs by Annexin V-FITC/PI staining based flow cytometry (reference value: […]). The format is functional.
The test system of data set [16] is A549. Briefly: Induction of apoptosis in human A549 cells assessed as viable cells at 7.5 uM after 48 hrs by Annexin V-FITC/PI staining based flow cytometry (reference value: 91.6%). Type of data set: functional. To be noted: A549, 48 h, read-out: Activity.
Data set [17] has as its system A549. The experiment in a line: Induction of apoptosis in human A549 cells assessed as necrotic cells at 5 uM after 48 hrs by Annexin V-FITC/PI staining based flow cytometry (reference value: 1.5%). Type of data set: functional.
The subject of data set [18] is A549. The experiment in a line: Induction of apoptosis in human A549 cells assessed as late apoptotic cells at 5 uM after 48 hrs by Annexin V-FITC/PI staining based flow cytometry (reference value: 2.98%). The format is functional.
Data set [19] concerns A549. The experiment in a line: Induction of apoptosis in human A549 cells assessed as early apoptotic cells at 5 uM after 48 hrs by Annexin V-FITC/PI staining based flow cytometry (reference value: […]). The format is functional.
The test system of data set [20] is A549. Briefly: Induction of apoptosis in human A549 cells assessed as viable cells at 5 uM after 48 hrs by Annexin V-FITC/PI staining based flow cytometry (reference value: 91.6%). Type of data set: functional. The settings on record: A549, 48 h, read-out: Activity.
Data set [21] deals with A549. Briefly: Induction of apoptosis in human A549 cells assessed as PARP cleavage at 5 to 10 uM after 48 hrs by Western blot analysis. The format is functional, cell-based. Summed up: as §1
The target of data set [22] is Cellular tumor antigen p53 (Homo sapiens) (UniProt P04637). The experiment in a line: Inhibition of p53 in human A549 cells assessed as effect on p21 gene expression at 1 to 10 uM after 4 hrs by quantitative RT-PCR analysis. The format is cell-based. Summed up:
(§3)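 A549 cells treated in duplicate for 4 h; total RNA DNase-treated (37 °C, 30 min), reverse-transcribed with random hexamers; qPCR with SYBR Green normalized to HPRT; one-way ANOVA.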

The test system of data set [23] is A549. The experiment in a line: Inhibition of CREB in human A549 cells assessed as reduction in VEGF gene expression at 10 uM after 4 hrs by quantitative RT-PCR analysis. The format is cell-based.
For data set [24], the system named is A549. Briefly: Inhibition of CREB in human A549 cells assessed as reduction in Bcl-2 gene expression at 1 to 10 uM after 4 hrs by quantitative RT-PCR analysis. Type of data set: cell-based. In a few lines: as §3
Data set [25] deals with Cellular tumor antigen p53 (Homo sapiens) (UniProt P04637). The experiment in a line: Inhibition of p53 transfected in HEK293T cells assessed as gene transcription after 5 hrs by Renilla luciferase reporter assay. Type of data set: cell-based. The settings on record: HEK-293T.
Chain of Cellular tumor antigen p53 (Homo sapiens) (P04637 whole entry, looked up): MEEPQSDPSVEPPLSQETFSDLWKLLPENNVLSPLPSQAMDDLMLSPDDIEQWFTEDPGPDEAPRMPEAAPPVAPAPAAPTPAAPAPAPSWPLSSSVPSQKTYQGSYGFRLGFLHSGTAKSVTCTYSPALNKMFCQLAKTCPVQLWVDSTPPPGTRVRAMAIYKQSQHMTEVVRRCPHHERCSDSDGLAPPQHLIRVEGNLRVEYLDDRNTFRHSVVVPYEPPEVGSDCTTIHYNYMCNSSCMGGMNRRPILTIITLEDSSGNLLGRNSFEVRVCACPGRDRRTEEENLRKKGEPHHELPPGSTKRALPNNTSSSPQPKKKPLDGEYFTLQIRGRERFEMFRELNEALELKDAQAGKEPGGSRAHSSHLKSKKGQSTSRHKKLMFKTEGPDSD
Data set [26] shares this target. Briefly: Inhibition of p53 in human A549 cells assessed as effect on p21 protein expression at 5 to 10 uM after 48 hrs by Western blot analysis. Type of data set: cell-based. In a few lines: as §1
The test system of data set [27] is MCF7. The experiment in a line: Cytotoxicity against human MCF7 cells expressing wild type CREB assessed as reduction in cell proliferation at 10 to 50 uM after 48 hrs by MTT assay. The format is functional, cell-based. In a few lines:
as §2

Data set [28] has as its system MCF7. The experiment in a line: Cytotoxicity against human MCF7 cells expressing VP16-CREB mutant assessed as reduction in cell proliferation at 10 to 50 uM after 48 hrs by MTT assay. Type of data set: functional, cell-based. In a few lines:
as §2

`O=C(Nc1ccccn1)c1cc2ccccc2cc1O`: the GI50 (usually the concentration that inhibits growth by half) came out at 5.69 µM with MDA-MB-468, 44.2 µM in the data set on MDA-MB-231, 6.25 µM in the data set on MCF7 [1] and 75.8 µM in the data set on A549 [2]. Further, the IC50 (commonly the concentration at which inhibition is half-maximal) was more than 50 µM in [3] and 1.69 µM in data set [4].

`O=C(Nc1ccc(Cl)cc1)c1cc2ccccc2cc1O`: the inhibition result with A549 [5], with A549 [6], with A549 [23] and in the data set on A549 [24] was “Active” each time. Besides, the GI50 was 1.46 µM in the data set on MDA-MB-468, 2.35 µM in the data set on MDA-MB-231, 2.81 µM with MCF7 [1] and 2.9 µM in the data set with A549 [2]. The values for the IC50 in data set [3] and in data set [4] were 2.29 µM and 2.9 µM, respectively. The Activity entry in the data set with HFF was “Non-toxic”; in the data set on HMEC, “Non-toxic”; in the data set on A549 [9] it was 0.58%; in the data set with A549 [10] it was 4.2%; in the data set on A549 [11], 19.4%; with A549 [13], 1.42%. The Activity with A549 [14] is reported as 2.9%; in the data set on A549 [15] it was 10.1%; with A549 [17], 1.36%; with A549 [18], 3.06%; in the data set with A549 [19], 6.5%. Besides, the result with MCF7 [7] and in the data set on A549 [21] was Active. In the data set with MCF7 [8], the result was inactive. In addition, in the data set on A549 [12], the viability at 10 µM came to 75.9%. For the same compound, in the data set with A549 [16], the viability at 7.5 µM was determined as 85.6%. In addition, the viability at 5 µM with A549 [20] is 89.1%. In addition, the inhibition result in data set [22], in [25] and in data set [26] was “inactive” in each case.

`O=C(Nc1ccc(Br)cc1)c1cc2ccccc2cc1O`: the GI50 in the data set on MDA-MB-468 was 6.61 µM; with MDA-MB-231, 9.93 µM; in the data set on MCF7 [1], 1.83 µM; in the data set with A549 [2], 3.98 µM. Moreover, the values for the IC50 in [3] and in [4] were 3.45 µM and 9.59 µM, respectively.

For the compound `O=C(Nc1ccc(O)cc1)c1cc2ccccc2cc1O`, the GI50 in the data set on MDA-MB-468 is 65.3 µM; with MDA-MB-231 it was more than 100 µM; in the data set with MCF7 [1] it was 9.52 µM; in the data set with A549 [2] it was 28.1 µM. For the same compound, the values for the IC50 in [3] and in data set [4] were 40.5 µM and 28.2 µM, respectively.

Consider `CN(C(=O)c1cc2ccccc2cc1O)c1ccc(Cl)cc1`, for which the result in the data set with MCF7 [27] and in the data set on MCF7 [28] was Active.

As for `O=C(Nc1ccc(F)cc1)c1cc2ccccc2cc1O`, the GI50 with MDA-MB-468 stood at 2.78 µM; in the data set with MDA-MB-231 it was 11.4 µM; with MCF7 [1], 4.16 µM; in the data set on A549 [2], 6.78 µM. The values for the IC50 in [3] and in [4] were 4.86 µM and 1.73 µM, respectively.

For `O=C(Nc1ccc(C(F)(F)F)cc1)c1cc2ccccc2cc1O`, the GI50 in the data set on MDA-MB-468 came out at 63.3 µM; in the data set on MDA-MB-231, 64.2 µM; in the data set on MCF7 [1], 3.62 µM; with A549 [2] it was 4.15 µM. The IC50 in data set [3] is 6.75 µM; in [4], more than 50 µM.

In the case of `O=C(Nc1ccc(I)cc1)c1cc2ccccc2cc1O`, the GI50 is 2.94 µM in the data set with MDA-MB-468, 7.87 µM in the data set with MDA-MB-231, 9.76 µM in the data set with MCF7 [1] and 5.51 µM in the data set on A549 [2]. The IC50 was determined as 4.98 µM in data set [3] and 34.5 µM in data set [4].
